Results from ChEMBL document CHEMBL1126655, “Synthesis and antiviral activity of novel isonucleoside analogs” (J Med Chem, 1993).

Experiments:
Human alphaherpesvirus 3 [1] = experiment: Antiviral activity against Varicella zoster virus (Ellen strain); format: functional; details: read-out: ID50 (the source's name)
Method in brief: (§1)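 WI-38 monolayers were infected, with virus adsorbed for 1–2 h. They were then overlaid with EMEM maintenance medium (1% carboxymethyl cellulose, 2.5% FBS) containing duplicate drug dilutions. Monolayers were stained after 4–6 days at 37 °C. ID50 was taken as the concentration giving 50% plaque reduction versus virus controls. Titrations were done in duplicate.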

Human alphaherpesvirus 1 [2] = experiment: Antiviral activity against Herpes simplex virus-1 (Schooler strain); format: functional; details: read-out: ID50 (the source's name); method in brief: as §1
Human betaherpesvirus 5 = experiment: Antiviral activity against Human cytomegalovirus (AD169 strain); format: functional; details: read-out: ID50 (the source's name); method in brief: as §1
Vaccinia virus = experiment: Antiviral activity against vaccinia virus (CL strain); format: functional; details: Orthopoxvirus vaccinia; read-out: ID50 (the source's name)
WI-38 = experiment: Tested for growth inhibition against WI-38 cells; format: functional; details: Homo sapiens, read-out: ID50 (the source's name)
Method in brief: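 WI-38 cells seeded at 1.2 × 10^6 per well, incubated overnight at 37 °C, then refed with growth medium (EMEM, 10% FBS) holding serial drug dilutions or none, for 3 more days at 37 °C. Quadruplicate cultures per concentration trypsinized and counted daily for viable cells by trypan blue exclusion.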

[3] = Antiviral activity against Herpes simplex virus-1 (KOS strain); format: functional; details: Human alphaherpesvirus 1; read-out: ID50 (the source's name); method in brief: as §1
Human alphaherpesvirus 3 [4] = experiment: Antiviral activity against Varicella zoster virus (Oka strain); format: functional; details: read-out: ID50 (the source's name); method in brief: as §1
Human alphaherpesvirus 3 [5] = experiment: Antiviral activity against Varicella zoster virus (Ito strain); format: functional; details: read-out: ID50 (the source's name); method in brief: as §1
Human alphaherpesvirus 3 [6] = experiment: Antiviral activity against Varicella zoster virus (ppIIa strain); format: functional; details: read-out: ID50 (the source's name); method in brief: as §1
Human alphaherpesvirus 3 [7] = experiment: Antiviral activity against Varicella zoster virus (Kanno-Kohmura thymidine kinase deficient strain); format: functional; details: read-out: ID50 (the source's name); method in brief: as §1
Human alphaherpesvirus 1 [8] = experiment: Antiviral activity against Herpes simplex virus-1 (thymidine kinase deficient strains isolated as BVaraU resistant mutants of HSV-1 (KOS)); format: functional; details: read-out: ID50 (the source's name); method in brief: as §1
[9] = tested on: Cercopithecine alphaherpesvirus 9; experiment: Antiviral activity against Simina varicella virus (G815 strain); format: functional; details: read-out: ID50 (the source's name)
Method in brief: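 Simian varicella virus G815 was grown from infected Vero cells and assayed by plaque reduction on Vero monolayers. Virus was adsorbed 1–2 h, then overlaid with EMEM (1% carboxymethyl cellulose, 2.5% FBS) containing duplicate drug dilutions. Staining was after 4–6 days at 37 °C. ID50 was the concentration giving 50% plaque reduction versus virus controls.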

Human alphaherpesvirus 3 [10] = experiment: Antiviral activity against Varicella zoster virus (9021 strain); format: functional; details: read-out: ID50 (the source's name); method in brief: as §1
Mus musculus [11] = experiment: Day of death in lethal test against herpes simplex virus type-2 at 12.5 mg/kg/day (mean day of death +/-SD); format: ADME, organism-based; details: in vivo
Method in brief: (§2)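 Female Swiss-Webster mice (20–23 g, 10 per group) were infected ip with 10^6 PFU HSV-2 Curtis in 0.3% BSA-PBS. Dosing was sc twice daily in PBS from 1 h postinfection for 5 days. Survival was recorded over 21 days. Mean day of death was computed for dead mice and compared with placebo-treated infected controls by Student's t-test.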

Mus musculus [12] = experiment: Number of survivors against Herpes simplex virus type-2 infection in mice at 150 mg/kg/day; format: functional; method in brief: as §2
Mus musculus [13] = experiment: Protective dose against Herpes simplex virus type type -1 infection in mice at 200 mg/kg; format: functional; details: read-out: PD50
Method in brief: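 Female Swiss-Webster mice (20–23 g), 10 per group, infected intraperitoneally with 10^3 PFU HSV-1 strain Schooler (Vero freeze-thaw extract) in 0.3% BSA-PBS. Subcutaneous dosing in PBS twice daily from 1 h postinfection for 5 days, 12.5–200 mg/kg/day. Survival scored over 21 days; PD50 from survival by probit analysis.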

Mus musculus [14] = experiment: Day of death in lethal test against herpes simplex virus type-1 at 12.5 mg/kg/day (mean day of death +/-SD); format: ADME, organism-based; details: in vivo
Method in brief: (§3)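 Female Swiss-Webster mice (20–23 g, 10 per group) were infected ip with 10^3 PFU HSV-1 Schooler in 0.3% BSA-PBS. Drug was given sc twice daily in PBS, starting 1 h postinfection, for 5 days. Survival was followed for 21 days. Mean day of death of dead animals was compared with placebo-treated infected controls by Student's t-test.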

Mus musculus [15] = experiment: Day of death in lethal test against herpes simplex virus type-2 at 100 mg/kg/day (mean day of death +/-SD); format: ADME, organism-based; details: in vivo; method in brief: as §2
Mus musculus [16] = experiment: Day of death in lethal test against herpes simplex virus type-1 at 50 mg/kg/day (mean day of death +/-SD); format: ADME, organism-based; details: in vivo; method in brief: as §3
Mus musculus [17] = experiment: Number of survivors against Herpes simplex virus type-2 infection in mice at 100 mg/kg/day; format: functional; method in brief: as §2
Mus musculus [18] = experiment: Day of death in lethal test against herpes simplex virus type-2 at 150 mg/kg/day (mean day of death +/-SD); format: ADME, organism-based; details: in vivo; method in brief: as §2
Mus musculus [19] = experiment: Number of survivors against Herpes simplex virus type-1 infection in mice at 12.5 mg/kg/day; format: functional; method in brief: as §3
Mus musculus [20] = experiment: Number of survivors against Herpes simplex virus type-1 infection in mice at 25 mg/kg/day; format: functional; method in brief: as §3
Human alphaherpesvirus 2 = experiment: Antiviral activity against Herpes simplex virus-2 (thymidine kinase deficient strains isolated as BVaraU resistant mutants of HSV-1 (KOS)); format: functional; details: read-out: ID50 (the source's name)
Mus musculus [21] = experiment: Number of survivors against Herpes simplex virus type-2 infection in mice at 50 mg/kg/day; format: functional
Method in brief: (§4)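 Female Swiss-Webster mice (20–23 g), 10 per group, infected intraperitoneally with 10^6 PFU HSV-2 strain Curtis (Vero freeze-thaw extract) in 0.3% BSA-PBS. Drug given subcutaneously in PBS twice daily from 1 h postinfection for 5 days, doses 12.5–200 mg/kg/day. Survival followed 21 days; PD50 by probit analysis; mean day of death by Student's t-test versus placebo.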

Mus musculus [22] = experiment: Day of death in lethal test against herpes simplex virus type-2 at 200 mg/kg/day (mean day of death +/-SD); format: ADME, organism-based; details: in vivo; method in brief: as §2
Mus musculus [23] = experiment: Number of survivors against Herpes simplex virus type-2 infection in mice at 200 mg/kg/day; format: functional; method in brief: as §2
Mus musculus [24] = experiment: Number of survivors against Herpes simplex virus type-1 infection in mice at 200 mg/kg/day; format: functional; method in brief: as §3
Mus musculus [25] = experiment: Protective dose against Herpes simplex virus type type -2 infection in mice at 200 mg/kg; format: functional; details: read-out: PD50; method in brief: as §4
Mus musculus [26] = experiment: Number of survivors against Herpes simplex virus type-1 infection in mice at 150 mg/kg/day; format: functional; method in brief: as §3
Mus musculus [27] = experiment: Day of death in lethal test against herpes simplex virus type-1 at 200 mg/kg/day (mean day of death +/-SD); format: ADME, organism-based; details: in vivo; method in brief: as §3
Mus musculus [28] = experiment: Number of survivors against Herpes simplex virus type-2 infection in mice at 12.5 mg/kg/day; format: functional; method in brief: as §2
Mus musculus [29] = experiment: Number of survivors against Herpes simplex virus type-2 infection in mice at 25 mg/kg/day; format: functional; method in brief: as §2
Mus musculus [30] = experiment: Day of death in lethal test against herpes simplex virus type-1 at 25 mg/kg/day (mean day of death +/-SD); format: ADME, organism-based; details: in vivo; method in brief: as §3
Mus musculus [31] = experiment: Number of survivors against Herpes simplex virus type-1 infection in mice at 100 mg/kg/day; format: functional; method in brief: as §3
Mus musculus [32] = experiment: Number of survivors against Herpes simplex virus type-1 infection in mice at 50 mg/kg/day; format: functional; method in brief: as §3
Mus musculus [33] = experiment: Day of death in lethal test against herpes simplex virus type-1 at 100 mg/kg/day (mean day of death +/-SD); format: ADME, organism-based; details: in vivo; method in brief: as §3

With `O=c1ccn([C@@H]2CO[C@H](CO)[C@H]2CO)c(=O)[nH]1` the IC50 (Human alphaherpesvirus 3 [1]) was 100 µM, the IC50 (Human alphaherpesvirus 1 [2]) was > 410 µM and the IC50 (Human betaherpesvirus 5) was > 410 µM.

`Nc1ccn([C@@H]2CO[C@H](CO)[C@H]2CO)c(=O)n1` gave an IC50 (Vaccinia virus) of 400 µM, an IC50 (Human alphaherpesvirus 3 [1]) of 0.4 µM and an IC50 (Human alphaherpesvirus 1 [2]) of 40 µM. For the same compound, the IC50 (Human betaherpesvirus 5) was 100 µM and the IC50 (WI-38) was 160 µM.

With `Cc1cn([C@@H]2CO[C@H](CO)[C@H]2CO)c(=O)nc1N` the IC50 (Human alphaherpesvirus 3 [1]) was 200 µM, the IC50 (Human alphaherpesvirus 1 [2]) was 390 µM and the IC50 (Human betaherpesvirus 5) was > 390 µM.

For `O=c1[nH]c(=O)n([C@@H]2CO[C@H](CO)[C@H]2CO)cc1/C=C/Br`, the IC50 [3] was 3 µM, the IC50 (Human alphaherpesvirus 3 [4]) was 3 µM and the IC50 (Vaccinia virus) was > 290 µM. It also gave an IC50 (Human alphaherpesvirus 3 [5]) of 0.06 µM, an IC50 (Human alphaherpesvirus 3 [6]) of 0.3 µM and an IC50 (Human alphaherpesvirus 3 [1]) of 0.1 µM. For the same compound, the IC50 (Human alphaherpesvirus 1 [2]) was 3 µM, the IC50 (Human betaherpesvirus 5) was > 290 µM and the IC50 (Human alphaherpesvirus 3 [7]) was > 300 µM. For the same compound, the IC50 (Human alphaherpesvirus 1 [8]) was > 290 µM, the IC50 [9] was 30 µM and the IC50 (WI-38) was > 800 µM. For the same compound, the IC50 (Human alphaherpesvirus 3 [10]) was 0.5 µM.

With `Nc1nc2c(ncn2COCCO)c(=O)[nH]1` [ACYCLOVIR] the IC50 [3] was 2 µM, the “Mean day of death” value (Mus musculus [11]) was 10 and the Survivors (Mus musculus [12]) was 4. The IC50 (Human alphaherpesvirus 3 [4]) was 4 µM, the ED50 (Mus musculus [13]) was > 200 mg/kg/day and the “Mean day of death” value (Mus musculus [14]) was 8.3. The “Mean day of death” value (Mus musculus [15]) was 13.5, the “Mean day of death” value (Mus musculus [16]) was 9 and the IC50 (Human alphaherpesvirus 3 [5]) was 2 µM. For the same compound, the IC50 (Human alphaherpesvirus 3 [6]) was 4 µM, the Survivors (Mus musculus [17]) was 2 and the “Mean day of death” value (Mus musculus [18]) was 13. The Survivors (Mus musculus [19]) was 0, the IC50 (Human alphaherpesvirus 3 [1]) was 4 µM and the Survivors (Mus musculus [20]) was 3. The IC50 (Human alphaherpesvirus 1 [2]) was 0.9 µM, the IC50 (Human alphaherpesvirus 2) was > 440 µM and the IC50 (Human betaherpesvirus 5) was 40 µM. The Survivors (Mus musculus [21]) was 1, the IC50 (Human alphaherpesvirus 3 [7]) was 100 µM and the IC50 (Human alphaherpesvirus 1 [8]) was > 440 µM. For the same compound, the “Mean day of death” value (Mus musculus [22]) was 13, the Survivors (Mus musculus [23]) was 5 and the Survivors (Mus musculus [24]) was 2. The ED50 (Mus musculus [25]) was > 200 mg/kg/day, the Survivors (Mus musculus [26]) was 2 and the IC50 [9] was 100 µM. The “Mean day of death” value (Mus musculus [27]) was 14, the Survivors (Mus musculus [28]) was 0 and the Survivors (Mus musculus [29]) was 0. For the same compound, the “Mean day of death” value (Mus musculus [30]) was 7.8, the Survivors (Mus musculus [31]) was 2 and the IC50 (WI-38) was > 800 µM. For the same compound, the Survivors (Mus musculus [32]) was 1, the “Mean day of death” value (Mus musculus [33]) was 9.3 and the IC50 (Human alphaherpesvirus 3 [10]) was 2 µM.
